Screening data deposited in PubChem BioAssay by several laboratories.
The list is not random: actives were taken first. Their share in the collection is about 2.6%.
T cruzi repl – blocks replication of Trypanosoma cruzi | inhibition, % (concentration not given with the values) | AID 1885 | hit rate 1.4% among 300,000 | T. cruzi beta-gal in NIH3T3, luminescence, 90 h;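 active means mean inhibition across valid replicates above about 55%, limit read from the data; inconclusive means mean below that limit but half or more replicates reach it; inactive means mean below it, under half of replicates reach it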;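 further: signal also drops with host cell toxicity which is not excluded here; 0% = plate median of DMSO wells and 100% = zero luminescence signal; higher percent means less beta-gal luminescence so fewer parasites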
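Assay system: NIH/3T3 host cells with β-galactosidase reporter T. cruzi; input: 5,000 host fibroblasts per well; compound: single 50 nL compound addition per well in DMSO; timing: ≥90 h infection period, 3 h prior cell attachment; measured by: GalScreen β-gal luminescence, detergent lysis, 60 min; evaluation: percent inhibition of parasite-derived β-gal signal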
CHT inh – human CHT choline transport inhibition | Q9GZV3 | CHT-expressing cells, membrane potential dye, choline response; hits give low values | B-score at 10 µM | hit rate 0.86% among 310,000;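 active means B-score over 3 SD under the library average, and starting fluorescence ratio not unusually high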;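 further: choline stimulus applied at its EC90 after an EC20 pre-addition; B-score computed on integrated fluorescence ratio after choline addition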
Target sequence (Q9GZV3 whole entry, looked up): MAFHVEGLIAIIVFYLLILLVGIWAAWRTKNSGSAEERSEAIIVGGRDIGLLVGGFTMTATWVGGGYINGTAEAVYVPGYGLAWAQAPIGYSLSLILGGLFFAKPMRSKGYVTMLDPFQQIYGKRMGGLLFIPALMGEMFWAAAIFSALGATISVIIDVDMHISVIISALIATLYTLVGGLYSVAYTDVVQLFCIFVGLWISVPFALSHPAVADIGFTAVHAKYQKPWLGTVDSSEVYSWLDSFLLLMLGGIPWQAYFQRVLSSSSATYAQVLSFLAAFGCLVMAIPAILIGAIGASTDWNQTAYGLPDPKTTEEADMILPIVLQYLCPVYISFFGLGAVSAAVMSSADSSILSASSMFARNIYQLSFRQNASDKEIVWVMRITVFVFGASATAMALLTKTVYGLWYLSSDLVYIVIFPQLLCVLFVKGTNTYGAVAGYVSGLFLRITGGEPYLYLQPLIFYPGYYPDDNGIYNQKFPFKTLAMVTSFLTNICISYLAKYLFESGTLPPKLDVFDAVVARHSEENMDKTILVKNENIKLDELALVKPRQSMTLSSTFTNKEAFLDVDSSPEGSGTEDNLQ
CHT PAM – allosteric activators of human choline transporter CHT; B-score at 10 µM; Q9GZV3; hit rate 0.49% among 310,000; CHT-expressing cells, membrane potential dye, choline EC20; hits give high values; LV-AA mutant CHT in HEK293 cells;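 active means initial fluorescence not abnormally high and integrated response B-score, plate-corrected, over 3 SD above library mean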
PolyA inh – inhibitors of polyadenylation in S. cerevisiae | activity score, % at 12 µM | S. cerevisiae SKY197-pL101 polyadenylation reporter, beta-gal luminescence; efflux-impaired pdr1/pdr3 knockout yeast; score 100 = 6 SD above DMSO | hit rate 0.02% among 300,000;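 active means lowest replicate activity score at least 50, where 100 means six control SD above control mean; inconclusive means lowest score under 50 but half or more replicates reach 50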;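 further: yeast exposed to compound for 9 h at 30 °C; higher score means more reporter readthrough which indicates perturbed polyadenylation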
* = called active by the depositor; i = inactive; ? = inconclusive; / = no result shown.

SMILES	T cruzi repl	CHT inh	CHT PAM	PolyA inh
COc1cc(NC(=O)c2ccccc2)c(OC)cc1NC(=O)Cc1ccc(C)cc1	12	i	i	-6
O=C1c2ccccc2-n2c1nc1ccccc1c2=O	-2	i	i	1
COc1ccc(/C=C/c2ccncc2)cc1	74*	i	i	0
O=C(Nc1nc2ccccc2n1Cc1ccc(Cl)cc1)c1ccco1	76*	i	i	-23
Cn1nc([N+](=O)[O-])nc1Oc1ccc(C(C)(C)C)cc1	64*	i	i	-18
CCOC(=O)c1sc(NC(=O)CCN2C(=O)c3ccccc3C2=O)c(C(=O)OCC)c1C	8	i	i	-1
CCOC(=O)CCc1c(C)nc(SCc2ccc(C(=O)O)cc2)c(C#N)c1C	5	i	i	-2
CN1/C(=C\C(=O)COc2ccc3c(c2)OCO3)C(C)(C)c2ccccc21	56*	i	i	-10
CCOC(=O)/C(C#N)=C1\SS/C(=C(/C#N)C(=O)OCC)S1	2	-5.5*	i	-4
CC(=O)Nc1cccc(-c2cn3ccc(C)cc3n2)c1	-4	i	i	11
Cc1ccc2c(c1)C1CN(C)CCC1N2C(=O)COc1ccc(N(C)C(=O)C(C)(C)C)cc1 (stereo not given)	41	i	i	-18
COC(=O)Cn1c2c(c3cc(C)ccc31)CCCC2	-11	i	i	-5
CCN(CC)c1ccc(NC(=O)c2ccc3c(c2)c(C)c(C)n3C)cc1	69*	i	i	-8
Cn1c(=O)c2c(nc(SCCN3CCOCC3)n2Cc2ccc(F)cc2)n(C)c1=O	-5	i	i	-6
CC(=O)c1cccc(CN2CCCC(CCC(=O)NCc3ccccc3F)C2)c1 (stereo not given)	61*	i	i	13
CC1Sc2ccc(C(=O)OCc3ccccc3Cl)cc2NC1=O (stereo not given)	-10	i	i	-1
Cc1cc(Br)ccc1OCCN1CCCC1	73*	i	i	9
O=C(Cc1ccc(Cl)cc1)Nc1ncc([N+](=O)[O-])s1	94*	/	/	-10
COc1ccc(-c2cn(Cc3ccc(C(N)=O)cc3)c(-c3ccc(Cl)nc3)n2)cc1	/	i	i	/
Cc1onc(-c2ccccc2Cl)c1C(=O)OCC(=O)N1CCN(c2ccccc2)CC1	-3	i	i	-16
CCOC(=O)c1ccc(NC(=O)Cn2ncc(Cl)c(Cl)c2=O)cc1	56*	i	i	-2
O=c1cc(C(Cl)(Cl)Cl)oc2c1ccc1ccccc12	69*	i	i	-24
Cc1ccc(N(Cc2cc(=O)[nH]c3ccccc23)C(=O)CCl)c(C)c1	22	i	i	17
CC(C)C(=O)NC(=S)Nc1ccccc1N1CCN(C(=O)c2ccc(Cl)cc2)CC1	64*	i	i	1
O=C1N[C@@H](Cc2ccccc2)C(=O)N2[C@@H]3N(S(=O)(=O)c4ccccc4)c4ccccc4[C@]3(Br)C[C@@H]12	11	i	i	7
SMILES	T cruzi repl	CHT inh	CHT PAM	PolyA inh
CSc1nc(-c2ccc(C)cc2)nc(C(Cl)Cl)n1	56*	i	i	9
Cc1nc2ccccc2n1Cc1ccccc1	-21	i	i	4
COc1c(C=O)cc2c3c1CCCN3CCC2	3	i	i	5
Cc1ccc(S(=O)(=O)N(CC(=O)c2ccccc2)C(=O)N2CCN(C)CC2)cc1	-1	/	/	12
Cc1c(C)c(C)c2[nH]c(-c3ccc4c(c3)OCO4)nc2c1C	58*	i	i	35
COC(=O)COc1ccc(C(C2C(=O)CC(C)(C)CC2=O)C2C(=O)CC(C)(C)CC2=O)cc1	-1	i	i	10
O=C(OCn1ncc(Cl)c(Cl)c1=O)c1ccc(C(F)(F)F)cc1	64*	/	/	-37
CC(NC(=O)CN1C(=O)NC(Cc2ccccc2)(Cc2ccccc2)C1=O)C12CC3CC(CC(C3)C1)C2 (stereo not given)	61*	i	i	8
CN(C)CCCOC(=O)c1ccc(Cl)cc1Cl	62*	i	i	16
FC(F)(F)c1cccc(NC(=S)NNC(=S)Nc2ccc(Cl)cc2)c1	56*	i	i	-56
Cc1c(CCOC(=O)C23CC4CC(CC(C4)C2)C3)sc[n+]1Cc1ccccc1	1	i	i	-7
Fc1ccc(CSc2nnc(-c3ccccn3)o2)cc1	-1	i	i	3
Cc1ccc(C(=O)N(CCCN(C)C)c2nc3ccc(Cl)cc3s2)cc1C	70*	i	i	4
O=[N+]([O-])c1ccc(N=Nc2ncc[nH]2)cc1	-25	i	i	-6
O=C(N/N=C/c1ccc(F)cc1)c1c(O)c2ccccc2[nH]c1=O	2	i	i	60*
CCOC(=O)/C(=N/Nc1ccccc1)c1csc(Nc2ccccc2)n1	62*	i	i	-15
Cc1[nH]c2ccccc2c1CCN(Cc1cccnc1)C(=S)Nc1cccc(F)c1	58*	i	i	-1
O=C(C[n+]1cc(-c2ccc(Cl)c(Cl)c2)n2c1CCC2)N1c2ccccc2Sc2ccccc21	55*	i	i	-8
CCOC(=O)c1c(NC(=O)Cn2nc(C(F)F)cc2C(F)F)sc(C)c1C	32	i	i	-2
CC1CC(NC(=O)c2c(O)nc3sccn3c2=O)CC(C)(C)C1 (stereo not given)	6	i	i	-9
CCN(CC)S(=O)(=O)c1ccc(Cl)c(C(=O)N2CCc3ccccc32)c1	/	i	i	/
Cc1cc[n+](C(C)C(=O)c2ccc(-c3ccccc3)cc2)cc1 (stereo not given)	73*	i	i	/
Cc1cc2nc(CCN(Cc3cccnc3)C(=S)Nc3ccc(F)cc3)[nH]c2cc1C	61*	i	i	14
O=C(COc1cccnc1[N+](=O)[O-])N1N=C(c2ccc(Cl)cc2)CC1c1ccco1 (stereo not given)	56*	i	i	-1
COc1cc(C(=O)NNC(=S)NCc2ccco2)cc(OC)c1OC	-12	i	i	-21
SMILES	T cruzi repl	CHT inh	CHT PAM	PolyA inh
CCOC(=O)C1CCCN(C(=O)C2CCN(S(=O)(=O)c3c(C)noc3/C=C/c3ccccc3F)CC2)C1 (stereo not given)	9	i	i	4
COCCNC(=S)N(CCc1c(C)[nH]c2ccc(Cl)cc12)Cc1cccs1	52	i	i	2
CC1CCN(S(=O)(=O)c2ccc(NC(=O)Cn3nnc(-c4ccccc4F)n3)cc2)CC1	69*	i	i	-12
O=C(Nc1ccncc1)Nc1ccc(Cl)cc1Cl	55*	i	i	5
N#Cc1c(NC(=S)NC(=O)c2ccccc2)sc2c1CCCC2	14	i	i	4
Cc1cc(C)c(S(=O)(=O)c2ccc(Cl)cc2)c(Cl)n1	8	i	i	-7
